Only some compounds are listed: those with a hit (about 1.9% of all), similar ones and a draw of the others.
CHRM4 agonist – agonists of human muscarinic M4 receptor (CHRM4) | CHO-K1 hM4/Gqi5, Fluo-8 calcium fluorescence; vehicle 0%, full acetylcholine response 100% | P08173 | activation, % at 3 µM | 360,000 tested, 0.14% active;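 active = activation above the run mean over all test wells plus 3 SD, cut at about 32% in these data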;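 also: peak over basal fluorescence ratio per well then scaled between controls; 0% = DMSO wells and 100% = acetylcholine at EC100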
CHRM5 antagonist – blocks acetylcholine activation of human M5 receptor. P08912. CHO-hM5 cells, Fluo-8 calcium fluorescence, ACh EC80. inhibition, % at 3 µM. 360,000 tested, 0.59% active. AID 624040;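 active = inhibition above a per-plate cutoff, the mean of that plate's test compounds plus 3 SD, cut at about 27% in these data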;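 also: 0% = acetylcholine EC80 with DMSO and 100% = DMSO without agonist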
Target sequence (P08912 whole entry, looked up): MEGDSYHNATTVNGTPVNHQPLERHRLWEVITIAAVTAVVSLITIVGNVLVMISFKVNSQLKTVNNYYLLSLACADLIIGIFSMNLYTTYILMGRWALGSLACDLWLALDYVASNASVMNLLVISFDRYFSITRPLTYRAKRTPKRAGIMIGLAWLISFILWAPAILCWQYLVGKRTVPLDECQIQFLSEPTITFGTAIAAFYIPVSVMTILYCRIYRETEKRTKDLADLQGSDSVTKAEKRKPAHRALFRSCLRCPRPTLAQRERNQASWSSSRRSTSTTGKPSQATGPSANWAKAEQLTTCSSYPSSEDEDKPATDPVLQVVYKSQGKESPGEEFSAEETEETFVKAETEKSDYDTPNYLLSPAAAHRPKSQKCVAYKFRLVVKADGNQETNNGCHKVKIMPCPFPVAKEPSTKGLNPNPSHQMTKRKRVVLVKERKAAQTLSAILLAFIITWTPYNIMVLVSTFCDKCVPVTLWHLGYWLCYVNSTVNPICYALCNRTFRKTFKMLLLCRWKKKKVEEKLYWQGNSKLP
M5 PAM – CHRM5 positive allosteric modulation | CHO-K1 hM5, Fluo-8 calcium, ACh EC20 PAM; 0% = ACh EC20, 100% = ACh EC100 | activation, % at 3 µM | 360,000 tested, 0.3% active | AID 624038;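 active = activation above the run cutoff, the mean activation of all test compounds plus 3 SD, cut at about 18% in these data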
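Assay system: CHO-K1 hM5 cells / Incubation: Fluo-8 loading 80 min at 37 °C plus 30 min room temperature / Technique: Fluo-8 calcium dye fluorescence, kinetic read / Repeats: single replicate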
CHRM5 agonist – agonists of human muscarinic M5 receptor (CHRM5) | P08912 | CHO-K1 hM5 cells, Fluo-8 calcium fluorescence; 0% DMSO wells, 100% maximal acetylcholine response | activation, % at 3 µM | 360,000 tested, 0.19% active;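 active = activation above the run's mean over test compounds plus 3 SD, cut at about 23% in these data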;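 also: signal is peak over basal fluorescence ratio across the kinetic read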
M4 antag – antagonists of human muscarinic M4 receptor (CHRM4); P08173; inhibition, % at 3 µM; CHO-hM4 cells, ACh EC80, Fluo-8 calcium fluorescence; AID 624125; 360,000 tested, 0.73% active;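 active = inhibition above its plate's cutoff, the mean inhibition of sample wells plus 3 SD, cut at about 27% in these data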;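 also: 0% = acetylcholine EC80 with DMSO and 100% = DMSO without agonist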
M4 PAM – CHRM4 positive allosteric modulation. activation, % at 3 µM. 360,000 tested, 0.4% active. P08173. CHO-K1 hM4/Gqi5, Fluo-8 calcium fluorescence, ACh EC20; 0% = ACh EC20, 100% = maximal ACh;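 active = activation above its plate's cutoff, the mean activation of sample wells plus 3 SD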
* = called active by the depositor.

SMILES | CHRM4 agonist | CHRM5 antagonist | M5 PAM | CHRM5 agonist | M4 antag | M4 PAM
CCOC(=O)C1CCc2c(ccc3ccccc23)N1CCC#N (stereo not drawn) | 1 | 29* | -5 | -1 | -13 | 7
Cc1csc(=O)n1CC(=O)OCC(=O)Nc1ccc(Cl)cc1F | 2 | 3 | 2 | 2 | 6 | 3
CC(O)(c1cccc(F)c1)c1nc(-c2cccc(C#N)c2)cs1 (stereo not drawn) | 2 | 7 | -7 | -1 | -11 | 2
CCCCCN1C(=O)Cn2c(nc3ccccc3c2=O)C1C (stereo not drawn) | 2 | -19 | 18* | 4 | -13 | 10
O=C1c2cccc3c(O)ccc(c23)C(=O)N1Cc1ccco1 | 99* | 22 | -13 | 26* | 28* | -20
Cc1oc(=O)cc(OCc2ccccc2)c1C | 0 | 1 | -1 | -1 | -4 | 3
CC[C@@]12C(=O)N(c3cccc(Cl)c3)C(=O)N1[C@H](c1ccc(Br)cc1)[C@@H]1C(=O)N(C(C)(C)C)C(=O)[C@@H]12 | 3 | 3 | 4 | -1 | -10 | 28*
O=C(Nc1ccc(F)cc1)Nc1ccccc1F | 7 | 9 | -10 | 0 | -5 | 2
Cc1ccc(N/C(N)=N/c2nc(C)cc(C)n2)cc1 | 22 | 5 | -13 | 8 | 25 | -24
CC(C)(C)Cc1c(-c2ccc(Cl)cc2)nc2c(Cl)cc(C(F)(F)F)cn12 | 0 | 0 | -1 | 1 | -6 | 3
CCCc1c(C(=O)N/N=C/C(C)=C/c2ccco2)nnn1-c1nonc1N | 2 | 3 | 2 | -2 | -7 | 8
CCOC(=O)c1nn(-c2ccc(C)cc2)c(=O)cc1OCC(=O)Nc1cc(C)ccc1OC | -1 | -11 | 10 | 0 | -14 | -2
CCOc1ccc(/C=N/n2c(-c3ccccc3)n[nH]c2=S)cc1 | -1 | 5 | 2 | -5 | -5 | 5
CCOc1ccc(N2C(=O)CSC2=S)cc1 | 0 | -1 | 18* | 1 | -5 | 4
CC(C)N1CSC(=S)N(Cc2ccccc2)C1 | 1 | -16 | 18* | 5 | -5 | 11
COc1ccc(CCC(C)N2CCC(Oc3ccc(C(=O)N4CCCC4)cc3)CC2)cc1 (stereo not drawn) | 4 | 2 | -34 | -5 | 42* | -15
COc1cccc(C(=O)Nc2nc(-c3ccccc3)c(-c3ccccc3)o2)c1 | 0 | 2 | -2 | 0 | -6 | -1
COc1ccc(NC(=O)CC2C(=O)N(CCc3ccccc3)C(=S)N2Cc2cccnc2)cc1 (stereo not drawn) | 16 | 10 | -6 | 6 | 27* | -10
CC(CC(=O)Nc1nnc(CC(C)(C)C)s1)c1ccccc1 (stereo not drawn) | 1 | -8 | 22* | 4 | -10 | 2
O=C(CNC1CCCCC1)N1CCc2ccccc2C1 | 1 | 18 | -3 | -1 | 30* | 1
